Results as given in PMC6612960 (Drug Design, Development and Therapy, 2019).
pIC50: −log10 of the molar value.

Assays:
K562/MDR cells [1] = test: MTT assay, K562/MDR cells; format: cell-based, human; details: K562/MDR vs K562
[2] = test system: Peripheral blood mononuclear cells (PBMCs); test: Trypan Blue dye exclusion, PBMCs; format: cell-based; details: 2 μM, 24 hours, mouse PBMCs
Procedure, shortened: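 PBMCs from mouse blood isolated by Ficoll density gradient and seeded at 5×10^5 cells/well in 12-well plates in RPMI 1640 with 10% FBS. Treated with test compound (2, 4, 10 μM), PBS or melittin at 37°C for 24 h. Stained with 0.4% Trypan Blue for 5 min, washed three times in PBS and viewed by fluorescence microscopy.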

HEK293 cells = test: Peptide binding assay; format: cell-based, human; details: HEK293, 30 minutes, 37°C, flow cytometry
Procedure, shortened: (§1)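 Cells (human lines or mouse erythrocytes) resuspended in PBS at 1×10^6/ml and exposed to FITC-labelled peptide at 37°C for 30 min in the dark. Washed in PBS and read by flow cytometry as mean fluorescence of 10,000 cells. Mean±SEM of three independent experiments.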

Jurkat cells [3] = test: Confocal laser scanning microscopy, Jurkat; format: cell-based, human; details: incubation 30 minutes
Procedure, shortened: (§2)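 Cells exposed to FITC-labelled peptide for 30 min in the dark, harvested, rinsed three times in PBS and imaged at once by CLSM (488 nm argon excitation for FITC). For mitochondrial co-localisation, cells were then given 30 nM rhodamine 123 for 30 min in the dark, washed and imaged with 488 nm (FITC) and 525 nm (rhodamine 123) laser lines.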

erythrocytes = test: Peptide binding assay; format: cell-based; details: mouse erythrocytes, 30 minutes, 37°C, flow cytometry
Procedure, shortened: as §1

K562/MDR cells [4] = test: Confocal laser scanning microscopy, K562/MDR; format: cell-based, human; details: incubation 30 minutes
Procedure, shortened: as §2

non-cancer cells = details: even at 120 μM; cited from earlier work
K562/MDR cells [5] = test: LDH release, K562/MDR; format: cell-based, human; details: CM4 treatment (3, 9, 30 μM)
Procedure, shortened: (§3)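 Cells (1×10^5/mL) in RPMI 1640 held 4 h at 37°C, then exposed to peptide at 3, 9 or 30 μM for varying times. PBS and 2% Triton X-100 controls. Cell-free supernatant mixed with tetrazolium salt reagent; formazan read at 490 nm. Leakage % = [(A−C)/(P−C)]×100 (C = PBS, P = Triton). Mean±SEM of four independent experiments.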

[6] = test system: leukemia cells (K562, THP-1, and U937 cells); details: read-out: IC50, anticancer activity in leukemia cells; cited from earlier work
Jurkat cells [7] = test: LDH release, Jurkat; format: cell-based, human; details: CM4 treatment (3, 9, 30 μM)
Procedure, shortened: as §3

COc1cccc2c1C(=O)c1c(O)c3c(c(O)c1C2=O)C[C@@](O)(C(=O)CO)C[C@@H]3O[C@H]1C[C@H](N)[C@H](O)[C@H](C)O1 [doxorubicin]
resistance of K562/MDR compared with K562 cells (K562/MDR cells [1]): a certain resistence

CC[C@H](C)[C@H](NC(=O)CN)C(=O)NCC(=O)N[C@@H](C)C(=O)N[C@H](C(=O)N[C@@H](CC(C)C)C(=O)N[C@@H](CCCCN)C(=O)N[C@H](C(=O)N[C@@H](CC(C)C)C(=O)N[C@H](C(=O)N[C@H](C(=O)NCC(=O)N[C@@H](CC(C)C)C(=O)N1CCC[C@H]1C(=O)N[C@@H](C)C(=O)N[C@@H](CC(C)C)C(=O)N[C@H](C(=O)N[C@@H](CO)C(=O)N[C@@H](Cc1c[nH]c2ccccc12)C(=O)N[C@H](C(=O)N[C@@H](CCCCN)C(=O)N[C@@H](CCCNC(=N)N)C(=O)N[C@@H](CCCCN)C(=O)N[C@@H](CCCNC(=N)N)C(=O)N[C@@H](CCC(N)=O)C(=O)N[C@@H](CCC(N)=O)C(N)=O)[C@@H](C)CC)[C@@H](C)CC)[C@@H](C)O)[C@@H](C)O)C(C)C)C(C)C [melittin]
cytotoxicity of PBMCs [2]: 100%

FITC-myristoyl-CM4: fluorescein isothiocyanate labeled myristoyl-CM4 (GRWKIFKKIEKVGQNIRDGIVKAGPAVAVVGQAATI; not fully specified; FITC, myristoyl, C-terminal amide)
fluorescence intensity on cells (HEK293 cells): very weak | FITC signal on the cells (CLSM) (Jurkat cells [3]): stronger than the FITC-CM4 signal | fluorescence intensity on cells (erythrocytes): very weak | FITC signal on the cells (CLSM) (K562/MDR cells [4]): stronger than the FITC-CM4 signal

GRWKIFKKIEKVGQNIRDGIVKAGPAVAVVGQAATI-NH2 [CM4]
cytotoxicity towards non-cancer cells (non-cancer cells): no cytotoxicity | LDH release (K562/MDR cells [5]): Virtually no LDH was released | pIC50 [6]: 4.40 to 4.70 | LDH release (Jurkat cells [7]): Virtually no LDH was released
